# Reference: ChEMBL document CHEMBL3526127, “Absorption, elimination, and metabolism of CS-1036, a novel α-amylase inhibitor in rats and monkeys, and the relationship between gastrointestinal distribution and suppression of glucose absorption” (Drug Metab Dispos, 2013)
# Experiments:
# [1] = Tmax in F344 rat at 3 mg/kg, po administered as single dose by LC-MS/MS method; assay type: ADME, organism-based; parameters: dose 3 mg/kg, route oral; conditions: in vivo
# How it was run: (§1)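 Male F344 rats (146–185 g) and male cynomolgus monkeys (3.48–4.29 kg), n = 4 each, fasted overnight, received single iv or oral doses of 0.3, 1.0, 3.0 or 10.0 mg/kg. Monkeys had 2-week washouts between doses. Plasma was sampled to 48 h and assayed by LC-MS/MS with deuterated internal standard. Noncompartmental analysis: tmax observed; t1/2 by regression on ≥3 terminal log points; Vss = dose·AUMC/(AUC0–inf)²; Foral = oral/iv AUC0–inf at the same dose.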
# [2] = Tmax in cynomolgus monkey at 10 mg/kg, po administered as single dose by LC-MS/MS method; assay type: ADME, organism-based, Macaca fascicularis; parameters: dose 10 mg/kg, route oral; conditions: in vivo; how it was run: as §1
# [3] = AUC (0 to infinity) in F344 rat at 0.3 mg/kg, iv administered as single dose by LC-MS/MS method; assay type: ADME, organism-based; parameters: time infinity, dose 0.3 mg/kg, route intravenous; conditions: plasma
# How it was run: (§2)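 Fasted male F344 rats (146–185 g) or male cynomolgus monkeys (3.48–4.29 kg), n = 4 per dose, given single iv or oral dose of 0.3, 1.0, 3.0 or 10.0 mg/kg; monkeys dosed with 2-week washouts. Blood sampled to 48 h; plasma stored frozen. LC-MS/MS with deuterated internal standard. Noncompartmental analysis: AUClast by trapezoidal rule; AUC0–inf = AUClast + Ctz/terminal rate constant; mean ± S.D.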
# [4] = AUClast in cynomolgus monkey at 3 mg/kg, po administered as single dose by LC-MS/MS method; assay type: ADME, organism-based, Macaca fascicularis; parameters: time 0 - last, dose 3 mg/kg, route oral; conditions: plasma; how it was run: as §2
# [5] = Tmax in F344 rat at 0.3 mg/kg, po administered as single dose by LC-MS/MS method; assay type: ADME, organism-based; parameters: dose 0.3 mg/kg, route oral; conditions: in vivo; how it was run: as §1
# [6] = Half life in F344 rat at 1 mg/kg, po administered as single dose by LC-MS/MS method; assay type: ADME, organism-based; parameters: dose 1 mg/kg, route oral; conditions: in vivo
# [7] = AUC (0 to infinity) in cynomolgus monkey at 1 mg/kg, iv administered as single dose by LC-MS/MS method; assay type: ADME, organism-based, Macaca fascicularis; parameters: time infinity, dose 1 mg/kg, route intravenous; conditions: plasma; how it was run: as §2
# [8] = AUC (0 to infinity) in F344 rat at 3 mg/kg, po administered as single dose by LC-MS/MS method; assay type: ADME, organism-based; parameters: time infinity, dose 3 mg/kg, route oral; conditions: plasma; how it was run: as §2
# [9] = AUClast in F344 rat at 1 mg/kg, iv administered as single dose by LC-MS/MS method; assay type: ADME, organism-based; parameters: time 0 - last, dose 1 mg/kg, route intravenous; conditions: plasma; how it was run: as §2
# [10] = Half life in cynomolgus monkey at 3 mg/kg, po administered as single dose by LC-MS/MS method; assay type: ADME, organism-based, Macaca fascicularis; parameters: dose 3 mg/kg, route oral; conditions: in vivo; how it was run: as §1
# [11] = AUC (0 to infinity) in cynomolgus monkey at 10 mg/kg, iv administered as single dose by LC-MS/MS method; assay type: ADME, organism-based, Macaca fascicularis; parameters: dose 10 mg/kg, route intravenous, time infinity; conditions: plasma; how it was run: as §2
# [12] = Cmax in F344 rat at 0.3 mg/kg, po administered as single dose by LC-MS/MS method; assay type: ADME, organism-based; parameters: dose 0.3 mg/kg, route oral; conditions: in vivo
# How it was run: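 Fasted male F344 rats (146–185 g) and cynomolgus monkeys (3.48–4.29 kg), n = 4 each, received a single oral dose; monkeys had 2-week washouts. Plasma sampled up to 48 h, stored at […], assayed by LC-MS/MS with a deuterated internal standard. Cmax taken from observed data by noncompartmental analysis; mean ± S.D. (n = 3 or 4).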
# [13] = AUClast in cynomolgus monkey at 1 mg/kg, po administered as single dose by LC-MS/MS method; assay type: ADME, organism-based, Macaca fascicularis; parameters: time 0 - last, dose 1 mg/kg, route oral; conditions: plasma; how it was run: as §2
# [14] = Clearance in F344 rat at 10 mg/kg, iv administered as single dose by LC-MS/MS method; assay type: ADME, organism-based; parameters: dose 10 mg/kg, route intravenous; conditions: in vivo
# How it was run: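 Fasted male F344 rats (146–185 g) and male cynomolgus monkeys (3.48–4.29 kg), n = 4 each, received a single iv dose; monkeys had 2-week washouts between doses. Blood was sampled up to 48 h and plasma stored at […]. Plasma parent was quantified by LC-MS/MS with a deuterated internal standard. CL = dose/AUC0–inf by noncompartmental analysis; mean ± S.D.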
# [15] = AUClast in cynomolgus monkey at 10 mg/kg, po administered as single dose by LC-MS/MS method; assay type: ADME, organism-based, Macaca fascicularis; parameters: time 0 - last, dose 10 mg/kg, route oral; conditions: plasma; how it was run: as §2
# [16] = Cmax in F344 rat at 10 mg/kg, po administered as single dose by LC-MS/MS method; assay type: ADME, organism-based; parameters: dose 10 mg/kg, route oral; conditions: in vivo
# [17] = Drug metabolism in rat intestinal […] S9 fractions at 0.42 uCi/ml assessed as metabolite formation in presence of NADPH after 1 hr at 37 degC by LC-MS/MS method; assay type: ADME, subcellular; conditions: s9, 1 h
# [18] = Drug excretion in F344 rat expired air at 1 mg/kg, iv administered as single dose after 0 to 48 hrs by scintillation counting method; assay type: ADME, organism-based; parameters: dose 1 mg/kg, route intravenous; conditions: in vivo
# How it was run: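 Fasted F344 rats (152–156 g iv via tail vein; 154–159 g oral; n = 4) received [14C]-labelled drug at 1 mg/kg (41.9 µCi/kg). Animals were kept in metabolic cages; urine and feces were collected to 168 h, and expired CO2 was trapped in 2-aminoethanol/2-methoxyethanol (1:1) to 48 h. Samples were counted by liquid scintillation (feces homogenized). Results are % of dose, mean ± S.D.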
# [19] = system: Cynomolgus monkey; experiment: Total drug excretion in cynomolgus monkey at 3 mg/kg, iv administered as single dose after 0 to 48 hrs by scintillation counting method; assay type: ADME, organism-based, Macaca fascicularis; parameters: dose 3 mg/kg, route intravenous; conditions: in vivo
# How it was run: (§3)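 Fasted male cynomolgus monkeys (n = 4) were dosed with 14C-labelled drug at 3 mg/kg, iv via saphenous vein (191 µCi/kg) or orally by stomach catheter (156.5 µCi/kg). Urine, feces and cage-wash water were collected to 336 h. Radioactivity was measured by liquid scintillation counting, with feces homogenized in water, and expressed as % of dose.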
# [20] = Drug excretion in cynomolgus monkey urine at 3 mg/kg, iv administered as single dose after 0 to 336 hrs by scintillation counting method; assay type: ADME, organism-based, Macaca fascicularis; parameters: dose 3 mg/kg, route intravenous; conditions: in vivo
# [21] = system: Cynomolgus monkey; experiment: Drug excretion in cynomolgus monkey assessed as drug level found during cage washing at 3 mg/kg, po administered as single dose after 0 to 336 hrs by scintillation counting method; assay type: ADME, organism-based, Macaca fascicularis; parameters: dose 3 mg/kg, route oral; conditions: in vivo
# How it was run: (§4)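 Fasted cynomolgus monkeys (n = 4) received [14C]-labelled drug at 3 mg/kg, iv via saphenous vein (191 µCi/kg) or orally by stomach catheter (156.5 µCi/kg). Urine, feces and water cage-wash were collected to 336 h. Samples were counted by liquid scintillation; feces were homogenized in 4-fold water. Results are % of dose, mean ± S.D.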
# [22] = Drug metabolism in human liver S9 fractions at 0.42 uCi/ml assessed as metabolite formation in presence of NADPH after 1 hr at 37 degC by LC-MS/MS method; assay type: ADME, subcellular, Liver S9 fraction; conditions: s9, 1 h
# [23] = Ratio of drug level in blood to plasma in F344 rat after 5 mins; assay type: ADME
# [24] = Drug metabolism in monkey liver S9 fractions at 0.42 uCi/ml assessed as metabolite formation in presence of NADPH after 1 hr at 37 degC by LC-MS/MS method; assay type: ADME, subcellular, Macaca mulatta, Liver S9 fraction; conditions: rhesus monkey, s9, 1 h
# [25] = Drug excretion in cynomolgus monkey feces at 3 mg/kg, iv administered as single dose after 0 to 48 hrs by scintillation counting method; assay type: ADME, organism-based, Macaca fascicularis; parameters: dose 3 mg/kg, route intravenous; conditions: in vivo; how it was run: as §4
# [26] = system: Cynomolgus monkey; experiment: Total drug excretion in cynomolgus monkey at 3 mg/kg, iv administered as single dose after 0 to 336 hrs by scintillation counting method; assay type: ADME, organism-based, Macaca fascicularis; parameters: dose 3 mg/kg, route intravenous; conditions: in vivo; how it was run: as §3
smiles,measurement,setting,value
C[C@H]1O[C@@H](O[C@H]2[C@H](O)[C@@H](O)[C@@H](O[C@H]3[C@H](O)CN[C@@H]3CO)O[C@@H]2CO)[C@H](O)[C@@H](O)[C@@H]1O,Tmax,[1],0.375 h
same,Tmax,[2],1.75 h
same,AUC(0-inf),[3],1870 ng·h/mL
same,AUC(0-t),[4],186 ng·h/mL
same,Tmax,[5],0.5 h
same,half-life,[6],1.81 h
same,AUC(0-inf),[7],5890 ng·h/mL
same,AUC(0-inf),[8],325 ng·h/mL
same,AUC(0-t),[9],4920 ng·h/mL
same,half-life,[10],2.12 h
same,AUC(0-inf),[11],74500 ng·h/mL
same,Cmax,[12],16.2 ng/mL
same,AUC(0-t),[13],52 ng·h/mL
same,clearance,[14],3.16 mL/min/kg
same,AUC(0-t),[15],869 ng·h/mL
same,Cmax,[16],285 ng/mL
C[C@H]1O[C@@H](O[C@H]2[C@H](O)[C@@H](O)[C@@H](O[14C@H]3[14C@H](O)[14CH2]N[14C@@H]3[14CH2]O)O[C@@H]2CO)[C@H](O)[C@@H](O)[C@@H]1O,Drug metabolism,[17],metabolite_not_detected
same,Drug excretion,[18],0.82%
same,Drug excretion,[19],94.29%
same,Drug excretion,[20],81.13%
same,Drug excretion,[21],1.35%
same,Drug metabolism,[22],metabolite_not_detected
same,blood plasma ratio at 5 min,[23],0.575
same,Drug metabolism,[24],metabolite_not_detected
same,Drug excretion,[25],0.46%
same,Drug excretion,[26],96.29%
